Laboratory results published in ChEMBL document CHEMBL1155297, “Synthesis, antimicrobial and antioxidant activities of substituted pyrazoles, isoxazoles, pyrimidine and thioxopyrimidine derivatives” (2009).

Columns and labels:
Assay type in all cases: functional
[1] = tested on: Staphylococcus aureus; assay: Antibacterial activity against Staphylococcus aureus NCIM 5021 at 100 ug/disk after 24 hrs by agar disk diffusion method; settings: NCIM 5021, 24 h, read-out: IZ
How it was run: (§1)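 Agar disc diffusion on nutrient agar plates pre-inoculated with each bacterium. Sterile 6 mm filter-paper discs were moistened with compound in DMSO at the stated per-disc amount. Plates were incubated at 37 °C, and the growth-inhibition zone diameter was read after 24 h. Each determination was run in triplicate, and the mean of three independent readings is reported.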

[2] = tested on: Staphylococcus aureus; assay: Antibacterial activity against Staphylococcus aureus NCIM 5021 at 200 ug/disk after 24 hrs by agar disk diffusion method; settings: NCIM 5021, 24 h, read-out: IZ; how it was run: as §1
[3] = tested on: Bacillus subtilis; assay: Antibacterial activity against Bacillus subtilis NCIM 2063 at 100 ug/disk after 24 hrs by agar disk diffusion method; settings: NCIM 2063, 24 h, read-out: IZ; how it was run: as §1
[4] = tested on: Bacillus subtilis; assay: Antibacterial activity against Bacillus subtilis NCIM 2063 at 200 ug/disk after 24 hrs by agar disk diffusion method; settings: NCIM 2063, 24 h, read-out: IZ; how it was run: as §1
[5] = tested on: Klebsiella pneumoniae; assay: Antibacterial activity against Klebsiella pneumoniae NCIM 2957 at 100 ug/disk after 24 hrs by agar disk diffusion method; settings: NCIM 2957, 24 h, read-out: IZ; how it was run: as §1
[6] = tested on: Klebsiella pneumoniae; assay: Antibacterial activity against Klebsiella pneumoniae NCIM 2957 at 200 ug/disk after 24 hrs by agar disk diffusion method; settings: NCIM 2957, 24 h, read-out: IZ; how it was run: as §1
[7] = tested on: Proteus vulgaris; assay: Antibacterial activity against Proteus vulgaris NCIM 2027 at 100 ug/disk after 24 hrs by agar disk diffusion method; settings: NCIM 2027, 24 h, read-out: IZ; how it was run: as §1
[8] = tested on: Proteus vulgaris; assay: Antibacterial activity against Proteus vulgaris NCIM 2027 at 200 ug/disk after 24 hrs by agar disk diffusion method; settings: NCIM 2027, 24 h, read-out: IZ; how it was run: as §1
[9] = tested on: Fusarium solani; assay: Antifungal activity against Fusarium solani NCIM 1330 at 100 ug/disk after 48 hrs by agar disk diffusion method; settings: NCIM 1330, 48 h, read-out: IZ
How it was run: (§2)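 Fungal disc diffusion on nutrient agar plates pre-inoculated with each fungus. 6 mm sterile paper discs carried the compound in DMSO at the stated amount per disc. Plates were held at 37 °C, and inhibition-zone diameter was measured after 48 h. Values are the mean of three independent triplicate readings.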

[10] = tested on: Fusarium solani; assay: Antifungal activity against Fusarium solani NCIM 1330 at 200 ug/disk after 48 hrs by agar disk diffusion method; settings: NCIM 1330, 48 h, read-out: IZ; how it was run: as §2
[11] = tested on: Curvularia lunata; assay: Antifungal activity against Curvularia lunata NCIM 716 at 100 ug/disk after 48 hrs by agar disk diffusion method; settings: NCIM 716, 48 h, read-out: IZ; how it was run: as §2
[12] = tested on: Curvularia lunata; assay: Antifungal activity against Curvularia lunata NCIM 716 at 200 ug/disk after 48 hrs by agar disk diffusion method; settings: NCIM 716, 48 h, read-out: IZ; how it was run: as §2
[13] = tested on: Aspergillus niger; assay: Antifungal activity against Aspergillus niger NCIM 596 at 100 ug/disk after 48 hrs by agar disk diffusion method; settings: NCIM 596, 48 h, read-out: IZ; how it was run: as §2
[14] = tested on: Aspergillus niger; assay: Antifungal activity against Aspergillus niger NCIM 596 at 200 ug/disk after 48 hrs by agar disk diffusion method; settings: NCIM 596, 48 h, read-out: IZ; how it was run: as §2
[15] = tested on: Radical scavenging activity; assay: Antioxidant activity assessed as DPPH free radical scavenging activity at 100 uM after 20 mins
How it was run: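 DPPH scavenging: compound solutions were added to DPPH in dioxane/ethanol and kept at ambient temperature for 20 min. Absorbance was read at 517 nm. The test–control difference was expressed as percent DPPH radical scavenging.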

[16] = Antioxidant activity assessed as nitric oxide production at 100 uM after 120 mins by Griess reagent method
How it was run: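 Nitric oxide assay with Griess read-out. At intervals, 0.5 ml of incubation solution was mixed with 0.5 ml Griess reagent (1% sulfanilamide, 0.1% N-naphthylethylenediamine dihydrochloride, 2% o-phosphoric acid in water). The control received an equal amount of solvent and was handled identically.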

NC1=NC(=O)N=C(N)C1C(CS(=O)(=O)c1ccccc1)S(=O)(=O)c1ccccc1 (stereo unspecified)
zone of inhibition at 100 µg/disc [1]: 18 mm
zone of inhibition at 200 µg/disc [2]: 20 mm
zone of inhibition at 100 µg/disc [3]: 16 mm
zone of inhibition at 200 µg/disc [4]: 19 mm
zone of inhibition at 100 µg/disc [5]: 16 mm
zone of inhibition at 200 µg/disc [6]: 18 mm
zone of inhibition at 100 µg/disc [7]: 14 mm
zone of inhibition at 200 µg/disc [8]: 16 mm
zone of inhibition at 100 µg/disc [9]: 14 mm
zone of inhibition at 200 µg/disc [10]: 19 mm
zone of inhibition at 100 µg/disc [11]: 18 mm
zone of inhibition at 200 µg/disc [12]: 21 mm
zone of inhibition at 100 µg/disc [13]: 15 mm
zone of inhibition at 200 µg/disc [14]: 18 mm
inhibition [15]: 28.8%
inhibition [16]: 29.7%

Cc1ccc(S(=O)(=O)CC(C2C(N)=NC(=O)N=C2N)S(=O)(=O)c2ccc(C)cc2)cc1 (stereo unspecified)
zone of inhibition at 100 µg/disc [1]: 21 mm
zone of inhibition at 200 µg/disc [2]: 23 mm
zone of inhibition at 100 µg/disc [3]: 22 mm
zone of inhibition at 200 µg/disc [4]: 24 mm
zone of inhibition at 100 µg/disc [5]: 17 mm
zone of inhibition at 200 µg/disc [6]: 19 mm
zone of inhibition at 100 µg/disc [7]: 16 mm
zone of inhibition at 200 µg/disc [8]: 18 mm
zone of inhibition at 100 µg/disc [9]: 13 mm
zone of inhibition at 200 µg/disc [10]: 16 mm
zone of inhibition at 100 µg/disc [11]: 16 mm
zone of inhibition at 200 µg/disc [12]: 18 mm
zone of inhibition at 100 µg/disc [13]: 11 mm
zone of inhibition at 200 µg/disc [14]: 15 mm
inhibition [15]: 28.1%
inhibition [16]: 27.9%

Cc1ccc(S(=O)(=O)CC(C2C(=N)N(C)C(=O)N(C)C2=N)S(=O)(=O)c2ccc(C)cc2)cc1 (stereo unspecified)
zone of inhibition at 100 µg/disc [1]: 11 mm
zone of inhibition at 200 µg/disc [2]: 13 mm
zone of inhibition at 100 µg/disc [3]: 12 mm
zone of inhibition at 200 µg/disc [4]: 14 mm
zone of inhibition at 100 µg/disc [5]: 9 mm
zone of inhibition at 200 µg/disc [6]: 11 mm
zone of inhibition at 100 µg/disc [7]: 8 mm
zone of inhibition at 200 µg/disc [8]: 10 mm
zone of inhibition at 100 µg/disc [9]: 11 mm
zone of inhibition at 200 µg/disc [10]: 14 mm
zone of inhibition at 100 µg/disc [11]: 13 mm
zone of inhibition at 200 µg/disc [12]: 16 mm
zone of inhibition at 100 µg/disc [13]: 10 mm
zone of inhibition at 200 µg/disc [14]: 13 mm
inhibition [15]: 24.8%
inhibition [16]: 24.6%

Cc1ccc(C(=O)CC(C(=O)c2ccc(C)cc2)C2C(N)=NC(=S)N=C2N)cc1 (stereo unspecified)
zone of inhibition at 100 µg/disc [1]: 20 mm
zone of inhibition at 200 µg/disc [2]: 21 mm
zone of inhibition at 100 µg/disc [3]: 21 mm
zone of inhibition at 200 µg/disc [4]: 24 mm
zone of inhibition at 100 µg/disc [5]: 18 mm
zone of inhibition at 200 µg/disc [6]: 20 mm
zone of inhibition at 100 µg/disc [7]: 16 mm
zone of inhibition at 200 µg/disc [8]: 18 mm
zone of inhibition at 100 µg/disc [9]: 15 mm
zone of inhibition at 200 µg/disc [10]: 19 mm
zone of inhibition at 100 µg/disc [11]: 15 mm
zone of inhibition at 200 µg/disc [12]: 18 mm
zone of inhibition at 100 µg/disc [13]: 14 mm
zone of inhibition at 200 µg/disc [14]: 16 mm
inhibition [15]: 32.3%
inhibition [16]: 29.4%

Cc1ccc(S(=O)(=O)CC(C2C(=N)ON=C2N)S(=O)(=O)c2ccc(C)cc2)cc1 (stereo unspecified)
zone of inhibition at 100 µg/disc [1]: 26 mm
zone of inhibition at 200 µg/disc [2]: 27 mm
zone of inhibition at 100 µg/disc [3]: 26 mm
zone of inhibition at 200 µg/disc [4]: 29 mm
zone of inhibition at 100 µg/disc [5]: 25 mm
zone of inhibition at 200 µg/disc [6]: 27 mm
zone of inhibition at 100 µg/disc [7]: 24 mm
zone of inhibition at 200 µg/disc [8]: 25 mm
zone of inhibition at 100 µg/disc [9]: 28 mm
zone of inhibition at 200 µg/disc [10]: 31 mm
zone of inhibition at 100 µg/disc [11]: 28 mm
zone of inhibition at 200 µg/disc [12]: 30 mm
zone of inhibition at 100 µg/disc [13]: 26 mm
zone of inhibition at 200 µg/disc [14]: 29 mm
inhibition [15]: 80.8%
inhibition [16]: 81.5%

Cc1ccc(C(=O)CC(C(=O)c2ccc(C)cc2)C2C(N)=NC(=O)N=C2N)cc1 (stereo unspecified)
zone of inhibition at 100 µg/disc [1]: 12 mm
zone of inhibition at 200 µg/disc [2]: 15 mm
zone of inhibition at 100 µg/disc [3]: 11 mm
zone of inhibition at 200 µg/disc [4]: 12 mm
zone of inhibition at 100 µg/disc [5]: 10 mm
zone of inhibition at 200 µg/disc [6]: 12 mm
zone of inhibition at 100 µg/disc [7]: 13 mm
zone of inhibition at 200 µg/disc [8]: 14 mm
zone of inhibition at 100 µg/disc [9]: 14 mm
zone of inhibition at 200 µg/disc [10]: 18 mm
zone of inhibition at 100 µg/disc [11]: 15 mm
zone of inhibition at 200 µg/disc [12]: 17 mm
zone of inhibition at 100 µg/disc [13]: 13 mm
zone of inhibition at 200 µg/disc [14]: 15 mm
inhibition [15]: 28.6%
inhibition [16]: 27.2%
